The test system of experiment [1] is Plasmodium falciparum. As to the kind of experiment: Antimalarial activity against chloroquine-sensitive Plasmodium falciparum D10 after 48 hrs. The class given is functional, organism-based. To be noted: D10, 48 h. A digest of the protocol:
(§1)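 P. falciparum asexual culture in RPMI 1640 with glucose, HEPES, hypoxanthine, 5% Albumax, bicarbonate and gentamicin, sorbitol-synchronized at ring stage when needed. DMSO stocks serially diluted twofold in medium and added to parasitized erythrocytes at 2% hematocrit. Incubation 48 h at 37 °C under 3% O2/4% CO2/93% N2. pLDH read-out with Malstat plus NBT/PES at 620 nm. Runs in duplicate on two occasions; IC50 fitted from dose–response curves.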

In experiment [2] the test system is Plasmodium falciparum. Nature of the experiment: Antimalarial activity against chloroquine-resistant Plasmodium falciparum Dd2 after 48 hrs. The class given is functional, organism-based. To be noted: Dd2, 48 h. The method in brief: as §1
Experiment [3] concerns Plasmodium falciparum. Nature of the experiment: Antimalarial activity against chloroquine-resistant Plasmodium falciparum W2 after 48 hrs by FACS analysis in presence of 10 % human serum. To be noted: W2, 48 h. The class given is functional, organism-based. The method in brief:
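W2 parasites grown in standard medium containing 10% human serum. Growth inhibition assay as in earlier published work, with parasite development scored by flow cytometry (FACS).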

Experiment [4] in a line: Inhibition of beta-hematin formation assessed as equivalents of drug relative to hematin. The class given is functional. The method in brief:
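Colorimetric assay quantifying a compound's inhibition of the conversion of hematin to beta-hematin. IC50 is expressed in equivalents of compound relative to hematin.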

Data on three molecules can be found in ChEMBL document CHEMBL1287748, “Design, synthesis and in vitro antimalarial evaluation of triazole-linked chalcone and dienone hybrid compounds” (Bioorg Med Chem, 2010).

As for `COc1ccc(C(=O)/C=C/c2ccc(OCc3cn(-c4ccnc5cc(Cl)ccc45)nn3)c(OC)c2)c(OC)c1`, the IC50 in experiment [1] was found to be 40 nM; in experiment [2], 70 nM; in experiment [3], 90 nM; in experiment [4] it was 1.6 equiv.

For `COc1cc(C(=O)/C=C/c2ccc(OC)c(OC)c2OC)ccc1OCc1cn(-c2ccnc3cc(Cl)ccc23)nn1`, the IC50 in experiment [1] is 300 nM; in experiment [2], 300 nM; in experiment [3] it was 500 nM; in experiment [4], 4.1 equiv.

For the molecule `COc1cc(C(=O)/C=C/c2ccc(F)cc2)ccc1OCc1cn(-c2ccnc3cc(Cl)ccc23)nn1`, the IC50 in experiment [1] was 7400 nM; in experiment [2] it was 1600 nM; in experiment [3], 6900 nM; in experiment [4], 4.8 equiv.
